According to PMC7245055 (Chemical biology & drug design, 2019):
In brackets after ≈: the same amount, converted by molar mass. Entries after “also recorded” stand apart in the source; their conditions may differ.

Experiments:
[1] = Thermodynamic turbidimetric aqueous solubility assay; format: physicochemical; settings: for aqueous solubility (in words): turbidity at 620 nm in H2O; for solubility: pure water with 1% DMSO, 37 °C, water, kinetic from dmso stock
Outline: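 DMSO solutions of test compound were serially diluted from 40 mM to 0.1 mM. Each was diluted 2 μL into ~198 μL pure water and shaken on a rotary shaker at 37 °C for 1–2 h to reach equilibrium solubility. Turbidity was measured as absorbance at 620 nm. Triplicate wells, reported as means ± SD.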

INS-1 β-cells [2] = settings: cited from earlier work
INS-1 β cells [3] = assay: INS-1 cell viability against thapsigargin; format: cell-based, rat; settings: TG 18 nM, 72 h, CellTiter-Glo
Outline: (§1)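 INS-1 cells were plated in RPMI 1640 with 10% FBS at 5 × 10^3 cells/well and held 24 h at 37 °C. Test compound was pin-transferred, then stressor was added in medium: TG 18 nM or BFA 0.2 μg/mL. After 72 h the medium was removed and CellTiter-Glo (intracellular ATP) added; luminescence was read after 10 min. DMSO without stressor was normalized as 1. Data are means of 3 replicate wells, with 3 independent experiments.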

INS-1 β cells [4] = assay: INS-1 cell viability against brefeldin A; format: cell-based, rat; settings: BFA 0.2 μg/mL, 72 h, CellTiter-Glo
Outline: as §1

INS-1 β-cells [5] = assay: INS-1 β-cell viability against tunicamycin; format: cell-based, rat; settings: INS-1 cells, Tm
Outline: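 Rat INS-1 cells in RPMI 1640 with 10% FBS were seeded at 5 × 10^3 cells/well and held 24 h at 37 °C. Test compound was added as ten 2-fold serial titration points, then tunicamycin at 0.15 μg/mL final, for 72 h co-treatment. Viability was read as CellTiter-Glo luminescence (ATP) after 10 min. Maximum activity is % rescue, with Tm alone set as 0% and DMSO without Tm as 100%. EC50 was derived by curve fitting. Run in triplicate.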

Compound | aqueous solubility (in words) [1] | β-cell protective activity (in words) (INS-1 β-cells [5]) | other results
Cc1ccc(C)c(NC(=O)c2nnn(-c3cccc(Cl)c3C)c2C)c1 [Compound 1, 1-(3-chloro-2-methylphenyl)-N-(2,5-dimethylphenyl)-5-methyl-1H-1,2,3-triazole-4-carboxamide, reference compound] | poor aqueous solubility; also recorded: limited aqueous solubility; also recorded: aqueous insolubility |  | concentration at which β cell protective activity is exhibited (INS-1 β-cells [2]; narrow range of doses): 5~10 μM; maximal activity (INS-1 β-cells [2]; protection of β cells against ER stress): 97%
Cc1ccc(C)c(CNC(=O)CNC(=O)c2cccc(Cl)c2C)c1 [Compound 5a, 3-Chloro-N-(2-((2,5-dimethylbenzyl)amino)-2-oxoethyl)-2-methylbenzamide] |  |  | solubility [1]: ~75 µM (≈ 25.9 µg/mL)
Cc1c(Cl)cccc1C(=O)NCC(=O)NCCc1ccc(O)cc1 [Compound 5f, 3-Chloro-N-(2-((4-hydroxyphenethyl)amino)-2-oxoethyl)-2-methylbenzamide] |  |  | solubility [1]: ~200 µM (≈ 69.4 µg/mL)
Cc1c(Cl)cccc1C(=O)NCC(=O)NCc1ccc(C(F)(F)F)cc1 [Compound 5g, 3-Chloro-2-methyl-N-(2-oxo-2-((4-(trifluoromethyl)benzyl)amino)ethyl)benzamide] | improved water solubility compare to 1 |  | 
COc1cc(CNC(=O)CNC(=O)c2cccc(Cl)c2C)ccc1O [Compound 5h, 3-Chloro-N-(2-((4-hydroxy-3-methoxybenzyl)amino)-2-oxoethyl)-2-methylbenzamide] | improved water solubility compare to 1 |  | 
O=C(CNC(=O)c1cccc(O)c1)NCc1ccc(C(F)(F)F)cc1 [Compound 5m, 3-Hydroxy-N-(2-oxo-2-((4-(trifluoromethyl)benzyl)amino)ethyl)benzamide] |  |  | reduction in viability of INS-1 cells treated with TG (INS-1 β cells [3]): significantly reversed; reduction in viability of INS-1 cells treated with BFA (INS-1 β cells [4]): significantly reversed
COc1cc(CNC(=O)CNC(=O)c2cccc(O)c2)ccc1O [Compound 5n, 3-Hydroxy-N-(2-((4-hydroxy-3-methoxybenzyl)amino)-2-oxoethyl)benzamide] |  | significantly compromised activity | 
COc1cc(C(=O)NCC(=O)NCc2ccc(C(F)(F)F)cc2)ccc1O [Compound 5o, 4-hydroxy-3-methoxy-N-(2-oxo-2-((4-(trifluoromethyl)benzyl)amino)ethyl)benzamide] |  | significantly compromised activity | 
Cc1c(Cl)cccc1C(=O)NC(C)C(=O)NCc1ccc(C(F)(F)F)cc1 (stereo not shown) [Compound 5p, 3-Chloro-2-methyl-N-(1-oxo-1-((4-(trifluoromethyl)benzyl)amino)propan-2-yl)benzamide] |  | significantly less or not active | 
Cc1c(Cl)cccc1C(=O)NC(Cc1ccc(O)cc1)C(=O)NCc1ccc(C(F)(F)F)cc1 (stereo not shown) [Compound 5q, 3-Chloro-N-(3-(4-hydroxyphenyl)-1-oxo-1-((4-(trifluoromethyl)benzyl)amino)propan-2-yl)-2-methylbenzamide] |  | significantly less or not active | 
